Bioassay records: PubChem BioAssay, several laboratories
Sampled rows, rich in hits. Any-hit rate of the full collection: about 2.1%.
UCH37 DUB inh: human UCH37 deubiquitinating enzyme inhibition. Q9Y5K5. purified proteasome/UCH37, Ub-AMC cleavage fluorescence. inhibition, % (no concentration beside the values). actives 0.33% (n = 330,000). AID 588478;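 active means mean inhibition over replicate wells above about 20%, limit read from the data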
Target sequence (Q9Y5K5 whole entry, looked up): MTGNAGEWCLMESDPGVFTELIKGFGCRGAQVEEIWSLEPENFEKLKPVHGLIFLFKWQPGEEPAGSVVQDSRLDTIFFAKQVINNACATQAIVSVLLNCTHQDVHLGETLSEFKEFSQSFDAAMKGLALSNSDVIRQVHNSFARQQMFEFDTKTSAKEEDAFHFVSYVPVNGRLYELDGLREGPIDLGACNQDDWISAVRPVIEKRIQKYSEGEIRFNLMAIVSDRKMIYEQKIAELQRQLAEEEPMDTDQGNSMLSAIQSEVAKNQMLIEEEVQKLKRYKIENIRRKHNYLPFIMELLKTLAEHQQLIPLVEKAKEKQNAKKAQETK
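System: Proteasome-associated human UCH37 deubiquitinase; Input: 0.15 nM proteasome in added enzyme buffer; Also added: Ub-AMC substrate from 1 µM stock; Incubation: 30 min compound-proteasome preincubation then 25 min substrate reaction, room temperature; Detection: fluorescence, ex 355 nm, em 460 nm; Read-out: % inhibition of Ub-AMC cleavage fluorescence; Benchmarks: no-proteasome and no-compound wells.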
cardiac RTF act: increases calcium sensitivity of human cardiac regulated thin filaments | AID 493008 | P19429+P45379 | actives 0.24% (n = 340,000) | IANBD-labeled TnC RTF fluorescence at EC20 calcium; 0% EC20 calcium, 100% full calcium | activation, % at 7.2 µM;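 active means activation above the mean over all tested compounds plus 3 SD, cut at about 30% in these data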;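 further: rise in fluorescence read as greater calcium sensitivity of cardiac thin filaments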
RTF Ca sens inh: cardiac RTF calcium desensitization. P19429+P45379. IANBD-labeled cardiac RTF, Ca2+ fluorescence. inhibition, % at 7.15 µM. actives 0.12% (n = 340,000);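 active means inhibition above the mean inhibition of all tested compounds plus 3 SD, cut at about 17% in these data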;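 further: assay run at fixed EC70 calcium of 1.6 mM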
SUMO Mot1 rescue: inhibitors of SUMOylation pathway: yeast Mot1-301 growth rescue | actives 1% (n = 320,000) | S. cerevisiae Mot1-301 growth rescue, ATP luminescence, 38.5C; percent above DMSO median, 100 means doubled | growth rescue, % at 18.8 µM;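 active means every valid replicate shows activation above 250% relative to neutral control wells; inactive means the rest, any valid replicate at or below 250%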
Efflux pump mplx: blocks antifungal efflux pumps in multiplex yeast assay; S. cerevisiae Candida pump triplex, Nile Red efflux; inhibition, % at 10 µM; actives 0.44% (n = 330,000); AID 485275;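 active means plate passing quality check with inhibition over a set limit, or well fluorescence over plate mean plus 4 SD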;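 further: Nile Red retained in pooled yeast measured as flow cytometry median fluorescence; higher means more Nile Red kept so more efflux inhibition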
ARNT TACC3 PPI: disrupts binding between human ARNT and TACC3 | Q9Y6A5 | AlphaScreen His-ARNT PAS-B/GST-TACC3 binding, luminescence; TACC3 fragment carries E629A point mutation | inhibition, % at 9.99 µM | actives 0.66% (n = 390,000) | AID 623870;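 active means mean inhibition of replicates at least 50% and at least half of replicates each reaching 50%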
Cmpd fluor yeast: compound fluorescence in yeast efflux pump counter-screen. shares compounds with Efflux pump mplx. S. cerevisiae AD/pABC3, flow cytometry. fluorescence ratio to DMSO, % at 10 µM. actives 4% (n = 1,700);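 active means fluorescence ratio to DMSO above its plate's cutoff, the plate mean ratio plus 5 SD, cut at about 210% in these data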;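 further: unstained yeast with no Nile Red so the signal is compound autofluorescence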
CaMdr1 efflux inh: blocks the Candida albicans Mdr1 efflux pump in yeast; shares compounds with Efflux pump mplx; S. cerevisiae AD/CaMDR1, Nile Red efflux, flow cytometry; AID 588518; actives 1% (n = 1,700); inhibition, % at 10 µM; in the data active means inhibition above about 26%;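 further: higher means more Nile Red retained so more efflux inhibition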
CaCdr2 efflux inh: Candida Cdr2 efflux pump inhibition; shares compounds with Efflux pump mplx; S. cerevisiae AD/CaCDR2, Nile Red retention, flow cytometry; Nile Red retention ratio vs DMSO, % at 10 µM; actives 4% (n = 1,700); in the data active means Nile Red retention ratio vs DMSO above about 190%;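 further: higher ratio means more blocking of Cdr2 efflux of the dye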
CaCdr1 efflux inh: inhibitors of Candida albicans Cdr1 efflux pump; shares compounds with Efflux pump mplx; S. cerevisiae AD/CaCDR1, Nile Red efflux, flow cytometry; inhibition, % at 10 µM; actives 1% (n = 1,700); AID 588522;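 active means inhibition above the screen-wide mean plus twice its standard deviation, cut at about 32% in these data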
Numbers stand for hits; 0 = inactive; - = no result given; + = active, no number.

SMILES	UCH37 DUB inh	cardiac RTF act	RTF Ca sens inh	SUMO Mot1 rescue	Efflux pump mplx	ARNT TACC3 PPI	Cmpd fluor yeast	CaMdr1 efflux inh	CaCdr2 efflux inh	CaCdr1 efflux inh
CC(=O)Nc1ccc(C=NNc2ccc(S(=O)(=O)Nc3ccccc3C(=O)O)cc2[N+](=O)[O-])cc1	0	0	0	0	0	0	-	-	-	-
Cc1[nH][nH]c(=O)c1C(c1c(C)[nH][nH]c1=O)c1cn(Cc2ccc(F)cc2)c2ccccc12	0	0	0	0	0	0	-	-	-	-
Cc1cc(O)c(C(C[N+](=O)[O-])c2ccc(Cl)cc2)c(=O)o1 (centres undefined)	0	0	0	0	0	-	-	-	-	-
COc1cc(/C(C#N)=C/c2cccc3ccccc23)c([N+](=O)[O-])cc1OC	0	0	0	0	5.5	0	0	0	0	0
CC(=O)N1CCN(c2ccccc2NC(=O)COc2ccc(Br)cc2)CC1	0	0	0	0	0	0	-	-	-	-
CCOc1ccc(C=NNC(=O)c2[nH]c3ccc(C)cc3c2C)cc1	0	-	-	-	-	-	-	-	-	-
O=C1c2ccccc2C(=O)N1CN(C(=O)COc1ccccc1)c1ccc(F)cc1	0	0	0	0	8.0	0	0	0	0	0
CC1C(=O)N2CCCc3cc(S(=O)(=O)N4CCCCC4)cc1c32 (centres undefined)	0	0	0	0	0.7	0	0	0	0	0
COc1cccc(-c2sc3ccc(OC)cc3c2-c2cc(F)cc(OC)c2)c1	0	0	0	0	0	0	-	-	-	-
COc1ccc([C@@H]2Sc3ccccc3N(CCN(C)C)C(=O)[C@@H]2OC(C)=O)cc1	0	0	0	0	0	0	0	0	0	0
COc1ccc(S(=O)(=O)Nc2cc(Sc3ncn[nH]3)c(O)cc2C)cc1	0	-	-	0	0	-	0	0	0	0
COC(=O)c1ccc(C(c2c(C)[nH][nH]c2=O)c2c(C)[nH][nH]c2=O)cc1	0	0	0	0	0	0	-	-	-	-
Cc1ccc(C)c(N2CCN(C(=O)C3CCCN(c4ncnc5c4nc4n5CCCCC4)C3)CC2)c1 (centres undefined)	0	0	0	0	2.5	0	0	0	+	0
Clc1ccccc1-c1ccc(C=Nn2cnnc2)o1	0	-	-	-	-	-	-	-	-	-
CC(=O)Nc1ccccc1OCC(=O)NCC(F)(F)F	0	0	0	0	0.6	0	0	0	0	0
COc1ccc(C)cc1NC(=O)CC(C)=NNC(=O)Cc1cccc2ccccc12	0	-	-	-	-	-	-	-	-	-
CCOC(=O)c1ccc(-c2cc(C)no2)[nH]1	0	0	0	0	6.5	0	0	0	0	0
O=C(NN=Cc1cccc(NC(=O)c2ccc(Cl)cc2)c1)c1cccc(O)c1	0	-	-	-	-	-	-	-	-	-
CN(C)S(=O)(=O)N1CCC(Oc2cccc(C(=O)NC3CCCCC3)c2)CC1	0	0	0	0	0	0	-	-	-	-
O=C(O)C1C2CC3C(OC(=O)C31)C2Cl (centres undefined)	0	0	0	0	6.5	0	0	0	0	0
Cc1cc(S(=O)(=O)NCC(c2ccc3c(c2)OCO3)N2CCOCC2)ccc1F (centres undefined)	-	0	0	0	1.0	0	0	0	0	0
NC(=NOC(=O)c1ccccc1[N+](=O)[O-])c1ccccn1	0	-	-	-	-	-	-	-	-	-
Oc1oc(-c2cccc3ccccc23)nc1C=Nc1nccs1	0	-	-	-	-	-	-	-	-	-
CCc1ccc2nc(N=C(N)NC(=O)c3ccccc3)nc(C)c2c1	0	-	-	-	-	-	-	-	-	-
Cc1ccccc1NC(=S)NCc1ccccc1	0	0	0	0	8.9	0	0	0	0	0
SMILES	UCH37 DUB inh	cardiac RTF act	RTF Ca sens inh	SUMO Mot1 rescue	Efflux pump mplx	ARNT TACC3 PPI	Cmpd fluor yeast	CaMdr1 efflux inh	CaCdr2 efflux inh	CaCdr1 efflux inh
Cc1ccc2nc(/C(C#N)=C/c3ccc(O)c(O)c3)[nH]c2c1	-	0	0	0	3.4	0	0	0	0	0
CN1C(=O)/C(=C/c2ccc(C(F)(F)F)cc2)Sc2ccc(C(=O)N3CCN(c4ccccn4)CC3)cc21	0	0	0	0	0.7	0	0	0	0	0
CCn1cc(CNC(=O)c2ccc(Cl)c([N+](=O)[O-])c2)c(C)n1	-	0	0	0	0	0	-	-	-	-
N#Cc1ccc(Oc2ccc(C=NO)cn2)cc1	0	-	-	-	-	-	-	-	-	-
CCOc1ccc(C(=O)NCc2ccco2)cc1	0	0	0	0	1.2	0	0	0	0	0
Cc1ccc(C)c(Cn2nnc3c(=O)[nH]c(C4CCN(S(=O)(=O)c5ccc(S(=O)(=O)N(C)C)cc5)CC4)nc32)c1	0	0	0	0	0	0	0	0	0	0
CCC(=O)NN=Cc1ccc(-c2ccc(Cl)cc2)o1	0	-	-	-	-	-	-	-	-	-
CCN(C(=O)CSc1nnc2ccccn12)c1c(N)n(Cc2ccccc2)c(=O)[nH]c1=O	0	0	0	0	5.8	0	0	0	0	0
O=C(Nc1nnc(-c2ccc(Br)cc2)o1)c1ccco1	0	0	0	0	0	0	-	-	-	-
Cc1nc2ccccc2n1CCc1nc2c3ccccc3nc(SCC(=O)NCc3ccco3)n2n1	0	0	0	0	1.2	0	0	0	0	0
O=C(Oc1c(-c2ccccc2)c(=O)n2c3c(cccc13)CC2)c1ccc(F)cc1	0	0	0	0	0.6	0	0	0	0	0
Cc1cc(NC(=O)CN2C(=O)c3ccccc3S2(=O)=O)no1	0	0	0	0	0	0	-	-	-	-
CN1CCC(Oc2ccccc2Sc2ccccc2)CC1	0	0	0	0	0	0	-	-	-	-
CCCCc1ccc(NC(=O)CSc2nc(=O)n(CCN3CCOCC3)c3c2CCC3)cc1	0	0	0	0	0	0	-	-	-	-
Cc1ccc(S(=O)(=O)N=C(c2ccccc2)N(C)C)c(C)c1	0	-	-	-	-	-	-	-	-	-
O=C(C1CCC1)N1CCc2cc(S(=O)(=O)NCc3ccccn3)ccc21	0	0	0	0	0.7	0	0	0	0	0
COc1ccc(C=NNC(=O)c2cccc(NC(=O)c3ccccc3Cl)c2)cc1	0	-	-	-	-	-	-	-	-	-
C[C@@H]1CC[C@H](O)C=CC(=O)O[C@H](C)CC[C@H](O)C=CC(=O)O1	0	-	-	-	-	-	-	-	-	-
Cc1c(N=C(N)N=C(N)Nc2ccc(Br)cc2)c(=O)n(-c2ccccc2)n1C	0	-	-	-	-	-	-	-	-	-
Nc1nonc1-n1nnc(C(=O)N/N=C/c2ccc(O)cc2)c1COc1ccc(F)cc1	-	0	0	0	0	0	0	0	0	0
